Measured values from ChEMBL document CHEMBL1124839, “5-Hydroxytryptamine (5-HT3) receptor antagonists. 3. Ortho-substituted phenylureas” (J Med Chem, 1990).

Target: Serotonin 3 (5-HT3) receptor (Rattus norvegicus) (UniProt P35563+Q9JJ16)
Experiment: In vivo 5-hydroxytryptamine 3 receptor (5-HT 3 receptor) antagonistic activity expressed as ability to inhibit Bezold-Jarich reflex evoked by 5-HT in rats
Type: functional, organism-based
How it was run: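 Male rats (260-290 g) anesthetized with urethane (1.25 g/kg ip), with blood pressure and heart rate recorded. A submaximal 5-HT dose (6 µg/kg iv) was given repeatedly, and the heart-rate change was quantified. Compound was given iv before 5-HT. ID50 is the dose reducing the 5-HT-evoked response to 50% of the control response.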

| SMILES | ID50 |
| --- | --- |
| COc1ccc(NC(=O)NC2CC3CCC(C2)N3C)c(OC)c1 (configuration not stated) | > 10 µg/kg |
| COC(=O)c1ccccc1NC(=O)NC1CC2CCC(C1)N2C (configuration not stated) | 2.1 µg/kg |
| CSc1ccccc1NC(=O)NC1CC2CCC(C1)N2C (configuration not stated) | 12.7 µg/kg |
| COc1ccccc1NC(=O)NC1CC2CCC(C1)N2C (configuration not stated) | 2.5 µg/kg |
| COc1ccc([N+](=O)[O-])cc1NC(=O)NC1CC2CCC(C1)N2C (configuration not stated) | > 10 µg/kg |
| C=CCOc1ccccc1NC(=O)NC1CC2CCC(C1)N2C (configuration not stated) | 2.6 µg/kg |
| CN1C2CCC1CC(NC(=O)Nc1ccccc1O)C2 (configuration not stated) | 11.6 µg/kg |
| COc1ccccc1NC(=O)NC1CC2CCCC(C1)N2C (stereo in doubt; 6c) | 7.5 µg/kg |
| COCc1ccccc1NC(=O)NC1CC2CCC(C1)N2C (configuration not stated) | 13.4 µg/kg |
| CCOC(=O)c1ccccc1NC(=O)NC1CC2CCC(C1)N2C (configuration not stated) | 5.2 µg/kg |
| CN1C2CCC1CC(NC(=O)Nc1ccccc1OC(C)(C)C)C2 (configuration not stated) | > 10 µg/kg |
| CN1C2CCC1CC(NC(=O)Nc1ccccc1OCc1ccccc1)C2 (configuration not stated) | 5.2 µg/kg |
| COc1ccc(O)cc1NC(=O)NC1CC2CCC(C1)N2C (configuration not stated) | > 10 µg/kg |
| CCCCOc1ccccc1NC(=O)NC1CC2CCC(C1)N2C (configuration not stated) | 8.3 µg/kg |
| COc1cc(F)ccc1NC(=O)NC1CC2CCC(C1)N2C (configuration not stated) | > 10 µg/kg |
| COc1ccccc1NC(=O)OC1CC2CCC(C1)N2C (configuration not stated) | 2.4 µg/kg |
| CN(C)C(=O)c1ccccc1NC(=O)NC1CC2CCC(C1)N2C (configuration not stated) | > 10 µg/kg |
| CN1C2CCC1CC(NC(=O)Nc1ccccc1S(=O)(=O)N(C)C)C2 (configuration not stated) | 2.2 µg/kg |
| CC(C)Oc1ccccc1NC(=O)NC1CC2CCC(C1)N2C (configuration not stated) | 4.2 µg/kg |
| CCC(C)Oc1ccccc1NC(=O)NC1CC2CCC(C1)N2C (configuration not stated) | 2.7 µg/kg |
| COc1ccc(C)cc1NC(=O)NC1CC2CCC(C1)N2C (configuration not stated) | > 10 µg/kg |
| COc1ccc(OC)c(NC(=O)NC2CC3CCC(C2)N3C)c1 (configuration not stated) | > 10 µg/kg |
| CCCOc1ccccc1NC(=O)NC1CC2CCC(C1)N2C (configuration not stated) | 9.8 µg/kg |
| CCOc1ccccc1NC(=O)NC1CC2CCC(C1)N2C (configuration not stated) | 3.1 µg/kg |
| CN1C2CCC1CC(NC(=O)Nc1ccccc1Oc1ccccc1)C2 (configuration not stated) | 5.4 µg/kg |
| COc1ccc(F)cc1NC(=O)NC1CC2CCC(C1)N2C (configuration not stated) | 7 µg/kg |
| COc1ccccc1NC(=O)NC1CC2CCCC(C1)N2C (stereo in doubt; 11c) | > 100 µg/kg |
